Activity calls are given as the source filed them. No cut-off for these calls is given here.
Legend:
[1] = Inhibition of wild-type Acinetobacter baumannii DNA topoisomerase-4 mediated supercoiled pBR322 DNA relaxation by ethidium bromide based agarose gel electrophoresis
[2] = Inhibition of wild-type Escherichia coli DNA topoisomerase-4 mediated supercoiled pBR322 DNA relaxation by ethidium bromide based agarose gel electrophoresis
[3] = tested on: Staphylococcus aureus; assay: Antibacterial activity against Staphylococcus aureus ATCC 29213 by CLSI broth microdilution method; format: functional
[4] = tested on: Escherichia coli; assay: Antibacterial activity against wild-type Escherichia coli ATCC 25922 by CLSI broth microdilution method; format: functional
[5] = tested on: Acinetobacter baumannii; assay: Antibacterial activity against fluoroquinolone-resistant Acinetobacter baumannii T6474 by CLSI broth microdilution method; format: functional
[6] = tested on: Pseudomonas aeruginosa; assay: Antibacterial activity against Pseudomonas aeruginosa ATCC 27853 by CLSI broth microdilution method; format: functional
[7] = Inhibition of wild-type Escherichia coli DNA gyrase supercoiling activity using relaxed pBR322 DNA as substrate by ethidium bromide based agarose gel electrophoresis
[8] = Inhibition of wild-type Acinetobacter baumannii DNA gyrase supercoiling activity using relaxed pBR322 DNA as substrate by ethidium bromide based agarose gel electrophoresis
[9] = Inhibition of wild-type Pseudomonas aeruginosa DNA gyrase supercoiling activity using relaxed pBR322 DNA as substrate by ethidium bromide based agarose gel electrophoresis
[10] = Inhibition of wild-type Pseudomonas aeruginosa DNA topoisomerase-4 mediated supercoiled pBR322 DNA relaxation by ethidium bromide based agarose gel electrophoresis
[11] = tested on: Mus musculus; assay: Dose normalized AUC in NMRI mouse at 10 mg/kg, iv by LC-MS/MS analysis; format: ADME, organism-based; details: in vivo
[12] = Fraction unbound in NMRI mouse at 10 mg/kg, iv by rapid equilibrium dialysis; format: ADME, organism-based; details: plasma
Outline: (§1)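 Mice dosed iv at 10 mg/kg or sc at 120 mg/kg. AUC normalized to dose (μg·h/(mL·dose)). Unbound AUC derived using fraction unbound. Clearance, Vdss and terminal half-life also derived.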

[13] = tested on: Mus musculus; assay: Dose normalized unbound AUC in NMRI mouse at 10 mg/kg, iv by LC-MS/MS analysis; format: ADME, organism-based; details: in vivo; outline: as §1
[14] = Volume of distribution at steady state in NMRI mouse at 10 mg/kg, iv by LC-MS/MS analysis; format: ADME, organism-based; details: in vivo, read-out: Vdss
Outline: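 Mice received a single dose of 10 mg/kg intravenously, or 120 mg/kg subcutaneously for one compound. Clearance, Vdss, half-life, unbound fraction and dose-normalized AUC were derived from plasma exposure.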

[15] = Terminal half-life in NMRI mouse at 10 mg/kg, iv by LC-MS/MS analysis; format: ADME, organism-based; details: in vivo, read-out: beta t1/2 (converted); outline: as §1
[16] = tested on: Staphylococcus aureus; assay: Antibacterial activity against methicillin-sensitive Staphylococcus aureus A-1178 by CLSI broth microdilution method; format: functional
[17] = tested on: Staphylococcus aureus; assay: Antibacterial activity against methicillin-sensitive Staphylococcus aureus A-1178 infected in cyclophosphamide-induced neutropenic NMRI mouse model assessed as log reduction in colony forming units in thighs at 40 mg/kg, sc treated 2 hrs post infection measured 22 hrs post dose; format: functional
Outline: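 Neutropenic mouse thigh model infected with a methicillin-sensitive S. aureus strain, subcutaneous dosing. Thigh CFU measured 24 h post-infection (22 h post-treatment). Net log reduction given against CFU at treatment start.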

[18] = tested on: Staphylococcus aureus; assay: Antibacterial activity against methicillin/quinolone-resistant Staphylococcus aureus A-1171 by CLSI broth microdilution method; format: functional
[19] = tested on: Staphylococcus aureus; assay: Antibacterial activity against methicillin/quinolone-resistant Staphylococcus aureus A-1171 infected in cyclophosphamide-induced neutropenic NMRI mouse model assessed as log reduction in colony forming units in thighs at 40 mg/kg, sc treated 2 hrs post infection measured 22 hrs post dose; format: functional
Outline: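 Neutropenic murine thigh infection with MRSA. A single subcutaneous dose of 40 mg/kg was given. Thigh CFU were counted 24 h postinfection (22 h post-treatment). The net change in bacterial load is given in log units relative to CFU at the start of treatment.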

[20] = tested on: Klebsiella pneumoniae; assay: Antibacterial activity against Klebsiella pneumoniae ATCC 43816 by CLSI broth microdilution method; format: functional
[21] = tested on: Klebsiella pneumoniae; assay: Antibacterial activity against Klebsiella pneumoniae ATCC 43816 infected in cyclophosphamide-induced neutropenic NMRI mouse model assessed as reduction in colony forming units in thighs at 30 mg/kg, sc treated 2 hrs post infection measured 5.5 hrs post dose; format: functional, organism-based
Outline: (§2)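 Neutropenic murine thigh infection with a K. pneumoniae strain, single subcutaneous dose. Thigh CFU read 7.5 h post-infection (5.5 h after treatment, covering the dosing interval). Net log change computed against CFU at start of treatment.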

[22] = tested on: Klebsiella pneumoniae; assay: Antibacterial activity against Klebsiella pneumoniae ATCC 43816 infected in cyclophosphamide-induced neutropenic NMRI mouse model assessed as log reduction in colony forming units in thighs at 90 mg/kg, sc treated 2 hrs post infection measured 5.5 hrs post dose; format: functional; outline: as §2

With `COc1ccc2ncc(F)c(CC(N)[C@@H]3CC[C@@H](NCc4ccc5c(n4)NC(=O)CO5)CO3)c2n1` (mixture of isomers) the IC50 [1] was 0.03 µM, the IC50 [2] was 0.03 µM and the MIC [3] was 0.03 mg/L. It also gave an MIC [4] of 0.25 mg/L, an MIC [5] of 0.25 mg/L and an MIC [6] of 4 mg/L. It also gave an IC50 [7] of 0.125 µM, an IC50 [8] of 0.125 µM and an IC50 [9] of 0.03 µM. It also gave an IC50 [10] of 0.03 µM, an AUC/dose [11] of 260 ng·h/mL and a fraction unbound [12] of 0.154. For the same compound, the fAUC/dose [13] was 40 µg·h/mL, the Vd [14] was 6 L/kg and the half-life [15] was 1.2 h. For the same compound, the MIC [16] was 0.06 mg/L, the Activity [17] was 2 log10CFU and the MIC [18] was 0.03 mg/L. For the same compound, the Activity [19] was 1 log10CFU, the MIC [20] was 0.125 mg/L and the Activity [21] was “inactive”. It also gave an Activity [22] of 1 log10CFU.

Source: ChEMBL document CHEMBL4049439, “Synthesis and Characterization of Tetrahydropyran-Based Bacterial Topoisomerase Inhibitors with Antibacterial Activity against Gram-Negative Bacteria” (J Med Chem, 2017)
